ChEMBL document CHEMBL4689842, “EUbOPEN Chemogenomics Library wave 1” (2021)

System: Fibroblast
Experiment: Multiplex assay against human fibroblast
Assay type: toxicity, cell-based
Outline: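 Live cells carried four stains from seeding: Hoechst33342, BioTracker Green Microtubule Cytoskeleton Dye, MitoTracker Red and Annexin V Alexa Fluor 680. They were imaged on a CQ1 microscope at 37°C and 5% CO2 after compound addition. Using CellPathfinder machine-learning gating, cells were split into Hoechst high-intensity objects or normal cells, normal cells into healthy, pyknosed or fragmented nuclei, and pyknosed cells into mitotic or apoptotic; tubulin, mitochondrial-mass and membrane-permeability phenotypes are per cents of healthy-nucleus cells.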

[1] = 12 h, 1 µM, compound concentration 1 uM, replicate 1
[2] = 12 h, 1 µM, compound concentration 1 uM, replicate 2
[3] = 12 h, 10 µM, compound concentration 10 uM, replicate 1
[4] = 12 h, 10 µM, compound concentration 10 uM, replicate 2
[5] = 24 h, 1 µM, compound concentration 1 uM, replicate 1
[6] = 24 h, 1 µM, compound concentration 1 uM, replicate 2
[7] = 24 h, 10 µM, compound concentration 10 uM, replicate 1
[8] = 24 h, 10 µM, compound concentration 10 uM, replicate 2
[9] = 48 h, 1 µM, compound concentration 1 uM, replicate 1
[10] = 48 h, 1 µM, compound concentration 1 uM, replicate 2
[11] = 48 h, 10 µM, compound concentration 10 uM, replicate 1
[12] = 48 h, 10 µM, compound concentration 10 uM, replicate 2

What does the source list for `Cc1[nH]c(/C=C2\C(=O)Nc3ccc(S(=O)(=O)N(C)c4cccc(Cl)c4)cc32)c(C)c1C(=O)N1CCN(C)CC1`?
Population Apoptotic (%) [1]: 64%; Population Fragmented Nuclei (%) [1]: 25%; Population Healthy Nuclei (%) [1]: 51%; Population Hoechst High Intensity Objects (%) [1]: 8%; Population Membrane Permeable-Phenotype (%) [1]: 40%; Population Mitochondria Different-Phenotype (%) [1]: 6%; Population Mitotic Cells (%) [1]: 35%; Population Normal (%) [1]: 91%; Population Pyknosed Nuclei (%) [1]: 22%; Population Tubulin-Different-Phenotype (%) [1]: 43%; Total Cell Count [1]: 68; Population Apoptotic (%) [2]: 100%; Population Fragmented Nuclei (%) [2]: 16%; Population Healthy Nuclei (%) [2]: 77%; Population Hoechst High Intensity Objects (%) [2]: 12%; Population Membrane Permeable-Phenotype (%) [2]: 12%; Population Mitochondria Different-Phenotype (%) [2]: 42%; Population Mitotic Cells (%) [2]: 0%; Population Normal (%) [2]: 87%; Population Pyknosed Nuclei (%) [2]: 6%; Population Tubulin-Different-Phenotype (%) [2]: 68%; Total Cell Count [2]: 90; Population Apoptotic (%) [3]: 61%; Population Fragmented Nuclei (%) [3]: 20%; Population Healthy Nuclei (%) [3]: 61%; Population Hoechst High Intensity Objects (%) [3]: 5%; Population Membrane Permeable-Phenotype (%) [3]: 59%; Population Mitochondria Different-Phenotype (%) [3]: 13%; Population Mitotic Cells (%) [3]: 38%; Population Normal (%) [3]: 94%; Population Pyknosed Nuclei (%) [3]: 18%; Population Tubulin-Different-Phenotype (%) [3]: 93%; Total Cell Count [3]: 76; Population Apoptotic (%) [4]: 25%; Population Fragmented Nuclei (%) [4]: 10%; Population Healthy Nuclei (%) [4]: 74%; Population Hoechst High Intensity Objects (%) [4]: 12%; Population Membrane Permeable-Phenotype (%) [4]: 40%; Population Mitochondria Different-Phenotype (%) [4]: 97%; Population Mitotic Cells (%) [4]: 75%; Population Normal (%) [4]: 87%; Population Pyknosed Nuclei (%) [4]: 16%; Population Tubulin-Different-Phenotype (%) [4]: 100%; Total Cell Count [4]: 70; Population Apoptotic (%) [5]: 53%; Population Fragmented Nuclei (%) [5]: 22%; Population Healthy Nuclei (%) [5]: 56%; Population Hoechst High Intensity Objects (%) [5]: 3%; Population Membrane Permeable-Phenotype (%) [5]: 28%; Population Mitochondria Different-Phenotype (%) [5]: 14%; Population Mitotic Cells (%) [5]: 46%; Population Normal (%) [5]: 96%; Population Pyknosed Nuclei (%) [5]: 20%; Population Tubulin-Different-Phenotype (%) [5]: 62%; Total Cell Count [5]: 64; Population Apoptotic (%) [6]: 100%; Population Fragmented Nuclei (%) [6]: 18%; Population Healthy Nuclei (%) [6]: 72%; Population Hoechst High Intensity Objects (%) [6]: 8%; Population Membrane Permeable-Phenotype (%) [6]: 10%; Population Mitochondria Different-Phenotype (%) [6]: 40%; Population Mitotic Cells (%) [6]: 0%; Population Normal (%) [6]: 91%; Population Pyknosed Nuclei (%) [6]: 9%; Population Tubulin-Different-Phenotype (%) [6]: 55%; Total Cell Count [6]: 65; Population Apoptotic (%) [7]: 77%; Population Fragmented Nuclei (%) [7]: 41%; Population Healthy Nuclei (%) [7]: 46%; Population Hoechst High Intensity Objects (%) [7]: 7%; Population Membrane Permeable-Phenotype (%) [7]: 38%; Population Mitochondria Different-Phenotype (%) [7]: 50%; Population Mitotic Cells (%) [7]: 22%; Population Normal (%) [7]: 92%; Population Pyknosed Nuclei (%) [7]: 12%; Population Tubulin-Different-Phenotype (%) [7]: 97%; Total Cell Count [7]: 79; Population Apoptotic (%) [8]: 100%; Population Fragmented Nuclei (%) [8]: 17%; Population Healthy Nuclei (%) [8]: 73%; Population Hoechst High Intensity Objects (%) [8]: 8%; Population Membrane Permeable-Phenotype (%) [8]: 84%; Population Mitochondria Different-Phenotype (%) [8]: 100%; Population Mitotic Cells (%) [8]: 0%; Population Normal (%) [8]: 91%; Population Pyknosed Nuclei (%) [8]: 9%; Population Tubulin-Different-Phenotype (%) [8]: 100%; Total Cell Count [8]: 71; Population Apoptotic (%) [9]: 61%; Population Fragmented Nuclei (%) [9]: 30%; Population Healthy Nuclei (%) [9]: 48%; Population Hoechst High Intensity Objects (%) [9]: 11%; Population Membrane Permeable-Phenotype (%) [9]: 17%; Population Mitochondria Different-Phenotype (%) [9]: 13%; Population Mitotic Cells (%) [9]: 38%; Population Normal (%) [9]: 88%; Population Pyknosed Nuclei (%) [9]: 21%; Population Tubulin-Different-Phenotype (%) [9]: 65%; Total Cell Count [9]: 68; Population Apoptotic (%) [10]: 50%; Population Fragmented Nuclei (%) [10]: 16%; Population Healthy Nuclei (%) [10]: 80%; Population Hoechst High Intensity Objects (%) [10]: 17%; Population Membrane Permeable-Phenotype (%) [10]: 27%; Population Mitochondria Different-Phenotype (%) [10]: 15%; Population Mitotic Cells (%) [10]: 50%; Population Normal (%) [10]: 82%; Population Pyknosed Nuclei (%) [10]: 2%; Population Tubulin-Different-Phenotype (%) [10]: 81%; Total Cell Count [10]: 88; Population Apoptotic (%) [11]: 66%; Population Fragmented Nuclei (%) [11]: 40%; Population Healthy Nuclei (%) [11]: 37%; Population Hoechst High Intensity Objects (%) [11]: 11%; Population Membrane Permeable-Phenotype (%) [11]: 16%; Population Mitochondria Different-Phenotype (%) [11]: 76%; Population Mitotic Cells (%) [11]: 33%; Population Normal (%) [11]: 88%; Population Pyknosed Nuclei (%) [11]: 22%; Population Tubulin-Different-Phenotype (%) [11]: 100%; Total Cell Count [11]: 76; Population Apoptotic (%) [12]: 50%; Population Fragmented Nuclei (%) [12]: 21%; Population Healthy Nuclei (%) [12]: 72%; Population Hoechst High Intensity Objects (%) [12]: 8%; Population Membrane Permeable-Phenotype (%) [12]: 25%; Population Mitochondria Different-Phenotype (%) [12]: 52%; Population Mitotic Cells (%) [12]: 50%; Population Normal (%) [12]: 91%; Population Pyknosed Nuclei (%) [12]: 6%; Population Tubulin-Different-Phenotype (%) [12]: 95%; Total Cell Count [12]: 72
